Measurements reported in ChEMBL document CHEMBL1135742, “Modification of the structure of a metallopeptide: synthesis and biological evaluation of (111)In-labeled DOTA-conjugated rhenium-cyclized alpha-MSH analogues” (J Med Chem, 2002).

Tests used:
Type in all cases: functional, organism-based
[1] = species: Mus musculus; experiment: Radioactivity uptake in the kidneys was expressed as a percentage of the injected radioactive dose per gram of tissue (% ID/g) in B16/F1 Murine Melanoma-Bearing C57 Mice at 24 h; conditions: Kidney
Summary of the method: (§1)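 C57 BL/6 female mice (7–8 weeks) carried B16/F1 tumours from 1×10^6 cells given s.c. in the right flank; tumours were ~500 mg at 9–10 days. Each mouse received […] of HPLC-purified, neutralized 111In-DOTA peptide via the tail vein. Mice were killed at 0.5, 2, 4 or 24 h pi. Tissues were weighed and γ-counted, expressed as % ID/g; ratios were tumor/tissue % ID/g.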

[2] = species: Mus musculus; experiment: Radioactivity uptake in the pancreas was expressed as a percentage of the injected radioactive dose per gram of tissue (% ID/g) in B16/F1 Murine Melanoma-Bearing C57 Mice at 24 h; summary of the method: as §1
[3] = species: Mus musculus; experiment: Radioactivity uptake in the pancreas was expressed as a percentage of the injected radioactive dose per gram of tissue (% ID/g) in B16/F1 Murine Melanoma-Bearing C57 Mice at 0.5 h; summary of the method: as §1
[4] = species: Mus musculus; experiment: Radioactivity uptake in the blood was expressed as a percentage of the injected radioactive dose per gram of tissue (% ID/g) in B16/F1 Murine Melanoma-Bearing C57 Mice at 4 h; summary of the method: as §1
[5] = species: Mus musculus; experiment: Uptake Ratio of Tumor/muscle (each in % ID/g) in B16/F1 Murine Melanoma-Bearing C57 Mice at 4 h; conditions: Muscle tissue
Summary of the method: (§2)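 Female C57 BL/6 mice, 7–8 weeks old, carried subcutaneous right-flank B16/F1 tumors from 1×10^6 cells and were used 9–10 days later at ~500 mg tumor weight. Each received […] of HPLC-purified, pH-neutralized ¹¹¹In-DOTA peptide by tail vein. Tumor and organs were excised at the stated time, weighed and γ-counted. Each tissue was taken as % ID/g, and tumor/normal-tissue ratios were formed from these values.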

[6] = species: Mus musculus; experiment: Uptake Ratio of Tumor/muscle (each in % ID/g) in B16/F1 Murine Melanoma-Bearing C57 Mice at 2 h; conditions: Muscle tissue; summary of the method: as §2
[7] = species: Mus musculus; experiment: Radioactivity uptake in the spleen was expressed as a percentage of the injected radioactive dose per gram of tissue (% ID/g) in B16/F1 Murine Melanoma-Bearing C57 Mice at 24 h; summary of the method: as §1
[8] = species: Mus musculus; experiment: Uptake Ratio of Tumor/liver (each in % ID/g) in B16/F1 Murine Melanoma-Bearing C57 Mice at 0.5 h; summary of the method: as §1
[9] = species: Mus musculus; experiment: Radioactivity uptake in the liver was expressed as a percentage of the injected radioactive dose per gram of tissue (% ID/g) in B16/F1 Murine Melanoma-Bearing C57 Mice at 24 h; summary of the method: as §1
[10] = species: Mus musculus; experiment: Radioactivity uptake in the blood was expressed as a percentage of the injected radioactive dose per gram of tissue (% ID/g) in B16/F1 Murine Melanoma-Bearing C57 Mice at 2 h; summary of the method: as §1
[11] = species: Mus musculus; experiment: Radioactivity uptake in the kidneys was expressed as a percentage of the injected radioactive dose per gram of tissue (% ID/g) in B16/F1 Murine Melanoma-Bearing C57 Mice at 0.5 h; conditions: Kidney; summary of the method: as §1
[12] = species: Mus musculus; experiment: Radioactivity uptake in the tumor was expressed as a percentage of the injected radioactive dose per gram of tissue (% ID/g) in B16/F1 Murine Melanoma-Bearing C57 Mice at 2 h; summary of the method: as §1
[13] = species: Mus musculus; experiment: Radioactivity uptake in the heart was expressed as a percentage of the injected radioactive dose per gram of tissue (% ID/g) in B16/F1 Murine Melanoma-Bearing C57 Mice at 0.5 h; summary of the method: as §1
[14] = species: Mus musculus; experiment: Radioactivity uptake in the lungs was expressed as a percentage of the injected radioactive dose per gram of tissue (% ID/g) in B16/F1 Murine Melanoma-Bearing C57 Mice at 0.5 h; conditions: Lung; summary of the method: as §1
[15] = species: Mus musculus; experiment: Uptake Ratio of Tumor/lungs (each in % ID/g) in B16/F1 Murine Melanoma-Bearing C57 Mice at 0.5 h; summary of the method: as §2
[16] = species: Mus musculus; experiment: Radioactivity uptake in the blood was expressed as a percentage of the injected radioactive dose per gram of tissue (% ID/g) in B16/F1 Murine Melanoma-Bearing C57 Mice at 0.5 h; summary of the method: as §1
[17] = species: Mus musculus; experiment: Uptake Ratio of Tumor/liver (each in % ID/g) in B16/F1 Murine Melanoma-Bearing C57 Mice at 4 h; summary of the method: as §1
[18] = species: Mus musculus; experiment: Radioactivity uptake in the heart was expressed as a percentage of the injected radioactive dose per gram of tissue (% ID/g) in B16/F1 Murine Melanoma-Bearing C57 Mice at 24 h; summary of the method: as §1
[19] = species: Mus musculus; experiment: Radioactivity uptake in the lungs was expressed as a percentage of the injected radioactive dose per gram of tissue (% ID/g) in B16/F1 Murine Melanoma-Bearing C57 Mice at 2 h; conditions: Lung; summary of the method: as §1
[20] = species: Mus musculus; experiment: Radioactivity uptake in the spleen was expressed as a percentage of the injected radioactive dose per gram of tissue (% ID/g) in B16/F1 Murine Melanoma-Bearing C57 Mice at 2 h; summary of the method: as §1
[21] = species: Mus musculus; experiment: Radioactivity uptake in the heart was expressed as a percentage of the injected radioactive dose per gram of tissue (% ID/g) in B16/F1 Murine Melanoma-Bearing C57 Mice at 4 h; summary of the method: as §1
[22] = species: Mus musculus; experiment: Radioactivity uptake in the lungs was expressed as a percentage of the injected radioactive dose per gram of tissue (% ID/g) in B16/F1 Murine Melanoma-Bearing C57 Mice at 24 h; conditions: Lung; summary of the method: as §1
[23] = species: Mus musculus; experiment: Radioactivity uptake in the kidneys was expressed as a percentage of the injected radioactive dose per gram of tissue (% ID/g) in B16/F1 Murine Melanoma-Bearing C57 Mice at 2 h; conditions: Kidney; summary of the method: as §1
[24] = species: Mus musculus; experiment: Uptake Ratio of Tumor/kidneys (each in % ID/g) in B16/F1 Murine Melanoma-Bearing C57 Mice at 0.5 h; conditions: Kidney; summary of the method: as §1
[25] = species: Mus musculus; experiment: Radioactivity uptake in the heart was expressed as a percentage of the injected radioactive dose per gram of tissue (% ID/g) in B16/F1 Murine Melanoma-Bearing C57 Mice at 2 h; summary of the method: as §1
[26] = species: Mus musculus; experiment: Uptake Ratio of Tumor/blood (each in % ID/g) in B16/F1 Murine Melanoma-Bearing C57 Mice at 2 h; summary of the method: as §1
[27] = species: Mus musculus; experiment: Radioactivity uptake in the pancreas was expressed as a percentage of the injected radioactive dose per gram of tissue (% ID/g) in B16/F1 Murine Melanoma-Bearing C57 Mice at 4 h; summary of the method: as §1
[28] = species: Mus musculus; experiment: Uptake Ratio of Tumor/kidneys (each in % ID/g) in B16/F1 Murine Melanoma-Bearing C57 Mice at 4 h; conditions: Kidney; summary of the method: as §1
[29] = species: Mus musculus; experiment: Radioactivity uptake in the pancreas was expressed as a percentage of the injected radioactive dose per gram of tissue (% ID/g) in B16/F1 Murine Melanoma-Bearing C57 Mice at 2 h; summary of the method: as §1
[30] = species: Mus musculus; experiment: Radioactivity uptake in the muscle was expressed as a percentage of the injected radioactive dose per gram of tissue (% ID/g) in B16/F1 Murine Melanoma-Bearing C57 Mice at 0.5 h; summary of the method: as §1
[31] = species: Mus musculus; experiment: Radioactivity uptake in the blood was expressed as a percentage of the injected radioactive dose per gram of tissue (% ID/g) in B16/F1 Murine Melanoma-Bearing C57 Mice at 24 h; summary of the method: as §1
[32] = species: Mus musculus; experiment: Uptake Ratio of Tumor/muscle (each in % ID/g) in B16/F1 Murine Melanoma-Bearing C57 Mice at 0.5 h; conditions: Muscle tissue; summary of the method: as §2

Substance | ID/g [1] | ID/g [2] | ID/g [3] | ID/g [4] | Uptake ratio [5] | Uptake ratio [6] | ID/g [7] | Uptake ratio [8] | ID/g [9] | ID/g [10] | ID/g [11] | ID/g [12] | ID/g [13] | ID/g [14] | Uptake ratio [15] | ID/g [16] | Uptake ratio [17] | ID/g [18] | ID/g [19] | ID/g [20] | also measured
Ac-Lys(DOTA)-ReCCEHdFRWCKPV-NH2 | 13.4% | 0.18% | 0.48% | 0.082% | 3400 | 468 | 0.21% | 10.7 | 0.28% | 0.09% | 23.4% | 8.15% | 0.86% | 1.51% | 4.7 | 1.99% | 20.8 | 0.13% | 0.18% | 0.11% | ID/g [21]: 0.029%; ID/g [22]: 0.14%; ID/g [23]: 18.4%; Uptake ratio [24]: 0.3; ID/g [25]: 0.08%; Uptake ratio [26]: 175; ID/g [27]: 0.057%; Uptake ratio [28]: 0.28; ID/g [29]: 0.074%; ID/g [30]: 0.42%; ID/g [31]: 0.072%; Uptake ratio [32]: 17.6
DOTA-ReCCEHdFRWCKPV-NH2 | 5.64% | 0.027% | 0.62% | 0.034% | 159 | 319 | 0.14% | 18.4 | 0.16% | 0.065% | 13% | 11.4% | 0.72% | 1.7% | 6.6 | 1.57% | 49.4 | 0.13% | 0.18% | 0.09% | ID/g [21]: 0.12%; ID/g [22]: 0.06%; ID/g [23]: 8.98%; Uptake ratio [24]: 0.85; ID/g [25]: 0.066%; Uptake ratio [26]: 196; ID/g [27]: 0.043%; Uptake ratio [28]: 1.1; ID/g [29]: 0.048%; ID/g [30]: 0.42%; ID/g [31]: 0.01%; Uptake ratio [32]: 27.8
DOTA-ReCCEHdFRWCKPV-OH | 7.35% | 0.064% | 0.39% | 0.056% | 277 | 174 | 0.22% | 23.1 | 0.17% | 0.11% | 11.5% | 9.19% | 0.68% | 1.21% | 9 | 1.56% | 69.1 | 0.15% | 0.18% | 0.2% | ID/g [21]: 0.12%; ID/g [22]: 0.11%; ID/g [23]: 8.8%; Uptake ratio [24]: 0.95; ID/g [25]: 0.058%; Uptake ratio [26]: 143; ID/g [27]: 0.074%; Uptake ratio [28]: 1.1; ID/g [29]: 0.03%; ID/g [30]: 0.39%; ID/g [31]: 0.1%; Uptake ratio [32]: 27.9
DOTA-ReCCEHdFRWCKPVD-OH | 6.28% | 0.017% | 0.27% | 0.051% | 156 | 102 | 0.043% | 20.7 | 0.19% | 0.05% | 11.5% | 8.29% | 0.44% | 1.16% | 7.8 | 1.33% | 46.8 | 0.017% | 0.16% | 0.23% | ID/g [21]: 0.054%; ID/g [22]: 0.035%; ID/g [23]: 8.07%; Uptake ratio [24]: 0.78; ID/g [25]: 0.07%; Uptake ratio [26]: 224; ID/g [27]: 0.031%; Uptake ratio [28]: 0.91; ID/g [29]: 0.029%; ID/g [30]: 0.25%; ID/g [31]: 0.018%; Uptake ratio [32]: 38.2
